Data taken from ChEMBL document CHEMBL3085758, “A stereoselective approach to peptidomimetic BACE1 inhibitors” (Eur J Med Chem, 2013).

Assays:
Beta-secretase 1 [1] = target: T1, Beta-secretase 1 (Homo sapiens, UniProt P56817); assay: Inhibition of human recombinant BACE1 using [acetyl-C(W8044Eu)-EVNLDAEFK-QSY7] as substrate by TR-FRET assay
Method in brief: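 Enzyme (6 nM) incubated with 200 nM europium-labelled TR-FRET substrate in 50 mM NaOAc, 0.005% Triton X-100, pH 4.5; inhibitors in 3.3% DMSO. Time-resolved fluorescence read at excitation 330 nm, emission 615 nm; IC50 from concentration-response curves, mean of at least 3 experiments.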

Beta-secretase 1 [2] = target: T1, Beta-secretase 1; assay: Inhibition of BACE1 in human SH-SY5Y cells expressing APP NFEV and wild-type alpha cleavage site assessed as generation of EV40/EV42 by electrochemiluminescence assay; assay type: cell-based
Method in brief: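 SHSY5Y cells expressing APP NFEV with wild-type alpha-cleavage site. Compounds started at […], then 3-fold dilutions (10 points). IC50 determined against generation of sAPPb NF and EV40 and EV42 peptides. Run at Merck RL.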

Beta-secretase 1 [3] = target: T1, Beta-secretase 1; assay: Inhibition of BACE1 in HEK293 cells expressing APP NFEV and APP K612V mutant assessed as generation of EV40/EV42 by electrochemiluminescence assay; assay type: cell-based
Method in brief: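 HEK293 cells carrying a proprietary APP construct with modified BACE cleavage sequence (NFEV) and K612V alpha-site mutation. Compounds started at […], then 3-fold dilutions (10 points). IC50 determined against generation of sAPPb NF and EV40 and EV42 peptides. Run at Merck RL.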

Beta-secretase 1 [4] = target: T1, Beta-secretase 1; assay: Selectivity ratio of IC50 for BACE1 in human SH-SY5Y cells to IC50 for BACE1 in HEK293 cells; assay type: cell-based

T1 sequence (P56817 whole entry): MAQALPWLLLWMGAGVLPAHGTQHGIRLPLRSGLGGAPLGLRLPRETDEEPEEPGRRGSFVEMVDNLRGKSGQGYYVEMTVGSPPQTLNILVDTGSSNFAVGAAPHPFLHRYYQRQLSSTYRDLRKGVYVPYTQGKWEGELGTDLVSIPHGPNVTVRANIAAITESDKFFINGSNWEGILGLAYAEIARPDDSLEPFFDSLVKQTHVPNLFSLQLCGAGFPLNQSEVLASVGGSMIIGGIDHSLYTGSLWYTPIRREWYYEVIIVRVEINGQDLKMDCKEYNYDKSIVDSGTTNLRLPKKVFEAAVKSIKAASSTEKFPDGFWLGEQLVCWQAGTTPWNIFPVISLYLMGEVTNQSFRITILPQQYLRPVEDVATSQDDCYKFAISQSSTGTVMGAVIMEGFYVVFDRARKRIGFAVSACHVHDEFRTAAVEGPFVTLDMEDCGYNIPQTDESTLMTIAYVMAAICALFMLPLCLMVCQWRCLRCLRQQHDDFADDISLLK

| IC50 (Beta-secretase 1 [1]; read-out: IC50) [µM] | Structure (SMILES) | other results |
| --- | --- | --- |
| 12.8 | CC(C)(C)OC(=O)N1CCN(c2ccc(-c3ccccc3)c3c2NC(=O)[C@H](c2ccccc2)N=C3)CC1 |  |
| 14.3 | CC(C)(C)OC(=O)N1CCN(c2cccc(C=O)c2NC(=O)[C@@H](NC(=O)OCc2ccccc2)c2ccccc2)CC1 |  |

Second part, the compound before the results:

| Structure (SMILES) | IC50 (Beta-secretase 1 [1]; read-out: IC50) [µM] | other results |
| --- | --- | --- |
| CC(C)(C)OC(=O)N1CCN(c2ccc(-c3ccccc3)c(C=O)c2NC(=O)[C@@H](NC(=O)OCC2c3ccccc3-c3ccccc32)c2ccccc2)CC1 | 14.8 |  |
| CC(C)(C)OC(=O)N(Cc1ccccc1)C[C@@H](O)c1cccc(NC(=O)[C@@H](NC(=O)OCc2ccccc2)c2ccccc2)c1 | 5.2 |  |
| O=C(N[C@H](C(=O)Nc1cccc([C@@H](O)CN[C@H](CO)Cc2ccccc2)c1)c1ccccc1)OCc1ccccc1 | 7.5 |  |
| O=C1Nc2c(N3CCNCC3)ccc(-c3ccccc3)c2C=N[C@H]1c1ccccc1 |  | IC50 (Beta-secretase 1 [1]): Not Active |
| CC(C)(C)OC(=O)N1CCN(c2ccc(-c3ccccc3)c3c2NC(=O)[C@H](c2ccccc2)NC3)CC1 |  | IC50 (Beta-secretase 1 [1]): Not Active |
| CC(C)(C)OC(=O)N(Cc1ccccc1)C[C@H](O)c1ccc(C(=O)c2ccccc2)c(NC(=O)[C@@H](NC(=O)OCc2ccccc2)c2ccccc2)c1 | 14.9 |  |
| CC(C)(C)OC(=O)N(Cc1ccccc1)C[C@H](O)c1cccc(NC(=O)c2cccc3ccccc23)c1 | 4.9 | IC50 (Beta-secretase 1 [2]): 11 µM; IC50 (Beta-secretase 1 [3]): > 7 µM |
| CC(C)(C)OC(=O)N(Cc1ccccc1)C[C@H](O)c1ccc(C(=O)c2ccccc2)c(NC(=O)[C@H](NC(=O)OCc2ccccc2)c2ccccc2)c1 | 18.1 |  |
| CC(C)(C)OC(=O)N(C[C@H](O)c1cccc(NC(=O)[C@@H](NC(=O)OCc2ccccc2)c2ccccc2)c1)[C@H](CO)Cc1ccccc1 | 6.4 |  |
| CC(C)(C)OC(=O)N(Cc1ccccc1)C[C@@H](O)c1cccc(NC(=O)[C@H](NC(=O)OCc2ccccc2)c2ccccc2)c1 | 4.7 | Ratio IC50 (Beta-secretase 1 [4]): 10; IC50 (Beta-secretase 1 [2]): > 100 µM; IC50 (Beta-secretase 1 [3]): > 10 µM |
| CC(C)(C)OC(=O)N(C[C@H](O)c1cccc(NC(=O)[C@@H](NC(=O)OCc2ccccc2)c2ccccc2)c1)[C@H](CO)c1ccccc1 | 9.2 |  |
| CC(C)(C)OC(=O)N1CCN(c2cccc3c2NC(=O)[C@H](c2ccccc2)N=C3)CC1 |  | IC50 (Beta-secretase 1 [1]): Not Active |
